Screens from PubChem.
This is a sample that favours compounds with a hit; in the whole collection about 1.8% have one here.
Hck Nef HTS – human Hck-Nef kinase inhibition. P08631. Recombinant Hck-YEEI plus Nef, Z-Lyte FRET kinase assay. inhibition, % at 20 µM. 220,000 tested, 0.68% active. AID 463187;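 active means Hck-Nef kinase inhibition above about 50%, limit read from the data; inactive means inhibition below that limit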
RanGTP-Imp inh – disruptors of Ran-importin-beta complex formation – biochemical, FRET, CFP-Ran, YFP-importin-beta, homogeneous, primary screen; 300,000 tested, 1.1% active; inhibition, % (test concentration not listed); AID 2216; cell-free CFP-Ran/YFP-importin-beta FRET ratio;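 active means more than half of the replicate wells show a fall in the fluorescence ratio signal beyond about 16%, limit read from the data, passing the limit was not always enough; inconclusive means exactly half of the replicate wells pass the set limit; inactive means fewer than half of replicates pass the limit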
Runt-CBFb FRET – blocks binding of human RUNX1 Runt domain to CBFb; Q01196+Q13951; Cerulean-Runt/Venus-CBFb FRET ratio 530/480, 1 h; inhibition, % at 20 µM; 220,000 tested, 0.46% active; AID 1496;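 active means inhibition over about 50% at 20 µM in the single-dose screen, limit read from the data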
Target sequence (Q01196 whole entry, looked up, the tested form may be a part): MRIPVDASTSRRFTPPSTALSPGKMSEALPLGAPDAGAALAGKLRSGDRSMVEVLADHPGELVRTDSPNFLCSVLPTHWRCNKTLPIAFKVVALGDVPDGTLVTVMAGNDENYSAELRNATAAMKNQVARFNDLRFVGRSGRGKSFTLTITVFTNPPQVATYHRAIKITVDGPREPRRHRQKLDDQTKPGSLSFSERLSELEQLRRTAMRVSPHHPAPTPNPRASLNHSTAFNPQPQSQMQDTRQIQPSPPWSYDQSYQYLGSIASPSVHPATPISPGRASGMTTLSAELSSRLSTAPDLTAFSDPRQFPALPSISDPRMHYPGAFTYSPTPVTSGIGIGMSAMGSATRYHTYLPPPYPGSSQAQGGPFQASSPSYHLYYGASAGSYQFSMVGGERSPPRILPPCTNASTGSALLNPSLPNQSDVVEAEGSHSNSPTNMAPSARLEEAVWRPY
Target sequence (Q13951 whole entry, looked up, the tested form may be a part): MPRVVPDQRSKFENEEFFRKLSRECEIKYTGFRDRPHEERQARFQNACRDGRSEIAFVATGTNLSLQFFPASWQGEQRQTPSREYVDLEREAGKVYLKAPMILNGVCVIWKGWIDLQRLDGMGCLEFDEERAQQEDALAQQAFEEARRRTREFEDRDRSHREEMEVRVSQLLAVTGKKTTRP
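System: Cerulean-labeled Runt domain protein | Quantity: 100 nM of each labeled protein | Schedule: 1 h compound exposure, room temperature | Detection: Fluorescence energy transfer, 422 nm excitation, 530/480 nm emission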
Runt-SMMHC FRET – inhibitors of human RUNX1 Runt domain binding to CBFb-SMMHC | Q01196+Q13951 | Cerulean-Runt/Venus-CBFb-SMMHC FRET ratio 530/480, 1 h | inhibition, % at 20 µM | 220,000 tested, 0.74% active | AID 1434;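 active means mean inhibition across duplicate retests at 20 µM reaching about 50%, limit read from the data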;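 further: inhibitors lower the FRET ratio by blocking Runt binding to CBFb-SMMHC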
YIC counter – counter-screen YIC FRET for RanGTP-importin-beta inhibitors. shares compounds with RanGTP-Imp inh. Purified YIC probe, intramolecular FRET ratio YFP/CFP. IC50, µM. 1,000 tested, 40% active. AID 435026;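 active means fitted half-maximal inhibitory concentration no more than tenfold above the top dose tested; inconclusive means flat fit with 30 to 70% activity, or poor fit; inactive means half-maximal concentration beyond tenfold above the top dose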
Large screens that a line does not name were inactive (follow-up assays come after a bar, where shown).

Cc1sc(NC(=O)c2ccccc2)c(C#N)c1-c1ccccc1	RanGTP-Imp inh 39.1 | YIC counter inactive
COc1ccc(C(=O)N/C(=C\c2ccccc2)C(=O)NC(CCSC)C(=O)O)cc1 (stereo unspecified)	none
O=S(=O)(CCN1CCSCC1)c1ccccc1	none
Cc1c(Cl)cccc1NC(=S)NNS(=O)(=O)c1ccc([N+](=O)[O-])cc1	none (no result: Hck Nef HTS, Runt-CBFb FRET, Runt-SMMHC FRET)
O=C(O)Cn1cc(/C=C2\SC(=O)N(c3ccccc3)C2=O)c2ccccc21	RanGTP-Imp inh 24.1 | YIC counter 38.9
O=C(Oc1c(CN2CCOCC2)cc(Cl)c2cccnc12)c1ccccc1	RanGTP-Imp inh 15.5 (no result: Runt-CBFb FRET) | YIC counter inactive
Cc1ccc(NC(=O)CN2C(=O)S/C(=C\c3cccn3-c3cccc(C(=O)O)c3)C2=O)cc1C	Hck Nef HTS 50
Fc1ccc(Nc2nc3ccccc3s2)cc1	none
CSc1ncccc1C(=O)OCC(=O)c1cc2ccccc2o1	RanGTP-Imp inh 19.4 | YIC counter inactive
COCCNC(=O)C(C(=O)c1ccc(F)cc1)n1cc(C)ccc1=O (stereo unspecified)	none
CCOc1ccccc1NC1=CC(=O)CC(c2ccccc2)C1 (stereo unspecified)	RanGTP-Imp inh 24.4 | YIC counter inactive
Oc1nc(Nc2ccc(F)cc2)sc1/C=C1\C=Nc2ccccc21	RanGTP-Imp inh 19 | YIC counter inactive
Cc1cc(Cl)ccc1C(=O)C1CCCN(C(=O)c2n[nH]c3c2CCCC3)C1 (stereo unspecified)	RanGTP-Imp inh 21 | YIC counter inactive
O=C(Cc1cc(=O)oc2cc(O)ccc12)NCC1CCC(C(=O)O)CC1 (stereo unspecified)	Hck Nef HTS 61.6, RanGTP-Imp inh 31.9, Runt-CBFb FRET 107.8, Runt-SMMHC FRET 62.5 | YIC counter 9.83
Cc1ccc2cc3c(NC(=O)CC(C)C)nn(C)c3nc2c1	none
Cn1c(SCc2cccc([N+](=O)[O-])c2)nc2c(c1=O)SCC2	RanGTP-Imp inh 16 | YIC counter inactive
O=C(CCc1nnc(-c2ccsc2)o1)N1CCc2c(Cl)cccc2C1	none
O=C(CC1Sc2ncnn2C1=O)Nc1ccc(Br)cc1 (stereo unspecified)	none
Cc1nn(C)cc1C1C(C#N)=C(N)N(c2cccnc2)C2=C1C(=O)CCC2 (stereo unspecified)	none
O=C(NCc1ccccc1C(F)(F)F)C1CC(c2ccc(C(F)(F)F)cc2)=NO1 (stereo unspecified)	RanGTP-Imp inh 17 | YIC counter inactive
N=C1/C(=C\c2ccc(-c3cccc(Cl)c3)o2)C(=O)N=C2SC=C(c3ccccc3)N12	none
Cc1sc2nc(SCC(=O)NCc3ccco3)n(-c3ccccc3)c(=O)c2c1C	RanGTP-Imp inh 23 | YIC counter inactive
N#C/C(=C\c1cn(CCOc2ccccc2)c2ccccc12)C(=O)NCc1ccco1	none
O=C(COc1ccc2c(c1)oc(=O)c1ccccc12)NC(Cc1ccc(Cl)cc1)C(=O)O (stereo unspecified)	none (no result: Hck Nef HTS, Runt-CBFb FRET, Runt-SMMHC FRET)
CCC(=O)N(CC(=O)Nc1sc(C)c(C)c1C(N)=O)C1CCCC1	RanGTP-Imp inh 22 | YIC counter inactive
CCc1c(C)c2cc(Cl)c(O)c(CN(CC)CC)c2oc1=O	Hck Nef HTS 114.9, RanGTP-Imp inh 25.9, Runt-CBFb FRET 95.3, Runt-SMMHC FRET 65.3 | YIC counter 26.5
Cc1nc2ccccc2n1CC(=O)N1CC(=O)Nc2ccccc21	RanGTP-Imp inh 17.6 | YIC counter inactive
N=c1c(C(=O)NCc2ccc3c(c2)OCO3)cc2c(=O)n3ccccc3nc2n1Cc1cccnc1	RanGTP-Imp inh 63.1, Runt-CBFb FRET 94.7, Runt-SMMHC FRET 144.2
COc1ccc(C2C(C#N)=C(N)Oc3cc4c(cc32)OCO4)cc1 (stereo unspecified)	RanGTP-Imp inh 25 | YIC counter inactive
Cc1ccc(NC(=S)NCCN2CCOCC2)cc1F	none
O=C1CC(c2ccco2)CC(O)=C1C=NCC1NCCc2ccccc21 (stereo unspecified)	none
O=C1C(=O)N(CCS(=O)(=O)c2ccccc2)c2ccc(Cl)cc21	RanGTP-Imp inh 39 (no result: Hck Nef HTS, Runt-CBFb FRET, Runt-SMMHC FRET) | YIC counter inactive
CC(=O)N1CCc2c(sc(NC(=O)CN3C(=O)c4ccccc4C3=O)c2C(N)=O)C1	none
Cc1cc(C)c2c(N)c(C(=O)NN3CC(=O)N(c4ccccc4F)CC3=O)sc2n1	RanGTP-Imp inh 16 | YIC counter inactive
CCOC(=O)C1=C(N)Oc2ccc3ccccc3c2C1c1ccc(O)c(OC)c1 (stereo unspecified)	RanGTP-Imp inh 29.2 (no result: Hck Nef HTS, Runt-CBFb FRET, Runt-SMMHC FRET) | YIC counter inactive
CCC(CC)COC(=O)C(C#N)c1nc2ccccc2nc1N1CCN(CC)CC1 (stereo unspecified)	none
CCOC(=O)N1CCc2c(sc(NC(C)=O)c2C(N)=O)C1	none (no result: Runt-CBFb FRET, Runt-SMMHC FRET)
CCN1CCc2nc(NC(=O)CC(c3ccccc3)c3ccccc3)sc2C1	RanGTP-Imp inh 30.8, Runt-SMMHC FRET 60.0 | YIC counter 15.6
CCNC(=O)NC(=O)CSc1nc2ccccc2n1CCOC	none
CCN(CC)CCCN1C(=O)C(O)=C(C(=O)c2ccc(C)o2)C1c1ccc(C)o1 (stereo unspecified)	none
COc1ccc(OC)c(C(=O)NC(CC(N)=O)c2ccc(N3CCCCCC3)c([N+](=O)[O-])c2)c1 (stereo unspecified)	none (no result: Hck Nef HTS, Runt-CBFb FRET, Runt-SMMHC FRET)
CC(C)(C)NC(=O)C(c1ccco1)N(Cc1ccc(F)cc1)C(=O)c1snc(C(N)=O)c1N (stereo unspecified)	RanGTP-Imp inh 28 | YIC counter inactive
O=[N+]([O-])c1cccc(S(=O)(=O)NCc2ccncc2)c1	none (no result: Hck Nef HTS, Runt-CBFb FRET, Runt-SMMHC FRET)
COc1ccc(CNC(=O)c2cc3c(=O)n4ccccc4nc3n(Cc3cccnc3)c2=N)cc1	RanGTP-Imp inh 71.9, Runt-CBFb FRET 71.6, Runt-SMMHC FRET 150.1
Cc1nn(C(=O)c2ccco2)c(C)c1CN1C(=O)c2ccccc2C1=O	RanGTP-Imp inh 20 | YIC counter inactive
CC(=O)c1c(N2CCN(C)CC2)nc(=S)n(-c2cc(C)ccc2C)c1C	RanGTP-Imp inh 34, Runt-SMMHC FRET 74 | YIC counter inactive
CCn1c(SCC(=O)NCc2ccco2)nnc1-c1ccncc1	none
CNC(=S)Nc1ccc(C(N)=O)cc1	RanGTP-Imp inh 27.3 | YIC counter inactive
Cc1csc2ncnc(NC3CCN(Cc4ccccc4)CC3)c12	RanGTP-Imp inh 19 | YIC counter inactive
c1ccc(-c2cncn2-c2ccccc2)cc1	none (no result: Hck Nef HTS, Runt-CBFb FRET, Runt-SMMHC FRET)
O=Cc1cn(CC(=O)N2CCCCC2)c2ccccc12	none
Cc1cc(S(=O)(=O)N2CCCCC2)c(C)s1	none (no result: Hck Nef HTS, Runt-CBFb FRET, Runt-SMMHC FRET)
CC(C)(CCl)C(=O)Nc1ccnc(-c2ccncc2)n1	none
CCc1cc(=O)oc2c(CN3CCN(C)CC3)c(O)ccc12	none (no result: Hck Nef HTS, Runt-CBFb FRET, Runt-SMMHC FRET)
COc1ccc([C@@H]2[C@@H]3C(=O)N(C(C)(C)C)C(=O)[C@@H]3[C@]3(C)C(=O)N(c4cccc(Cl)c4)C(=O)N23)cc1	none (no result: Hck Nef HTS, Runt-CBFb FRET, Runt-SMMHC FRET)
N#Cc1c(-c2ccccc2)cc(-c2ccccc2)[nH]c1=O	none (no result: Hck Nef HTS, Runt-CBFb FRET, Runt-SMMHC FRET)
O=C1CCCC(=O)N1c1ccc(N2CCOCC2)c([N+](=O)[O-])c1	none
CCOC(=O)CCSc1cc(C)c2ccccc2n1	none
COc1ccccc1N(C)S(=O)(=O)c1ccc(C(=O)OCC(=O)N(C(C)C)C(C)C)cc1	none
COc1ccc(CN2CCNC(=O)C2CC(=O)NC2CCCC2)c(C)c1C (stereo unspecified)	none (no result: Hck Nef HTS, Runt-CBFb FRET, Runt-SMMHC FRET)
N#Cc1c(-c2ccc3c(c2)OCO3)ccn2nc(-c3cccc(C(F)(F)F)c3)nc12	RanGTP-Imp inh 20 | YIC counter 22
CCOc1ccc(C)cc1S(=O)(=O)Nc1ccc(Cl)cn1	RanGTP-Imp inh 19 | YIC counter inactive
Cc1cccc(N2CCN(C(=O)c3cccc(N4CCCC4=O)c3)C(C)C2)c1 (stereo unspecified)	none (no result: Hck Nef HTS, Runt-CBFb FRET, Runt-SMMHC FRET)
